Measured values reported in ChEMBL document CHEMBL4304822, “Mitochondrial-targeted Hsp90 C-terminal inhibitors manifest anti-proliferative activity” (Bioorg Med Chem Lett, 2019).
Calls of active or inactive are those of the source. No cut-off for these calls is given here.

Legend:
[1] = test system: MCF7; experiment: Ratio of IC50 for N-((1r,4r)-4-(4-(3-(dimethylamino)propoxy)phenyl)cyclohexyl)-3',6-dimethoxybiphenyl-3-carboxamide to IC50 for test compound for antiproliferative activity against human MCF7 cells; type: functional
[2] = test system: MCF7; experiment: Antiproliferative activity against human MCF7 cells by MTT assay; type: functional, cell-based
[3] = test system: SK-BR-3; experiment: Antiproliferative activity against human SKBR3 cells by MTT assay; type: functional, cell-based
[4] = test system: PC-3; experiment: Antiproliferative activity against human PC3 cells by MTT assay; type: functional, cell-based
[5] = test system: HCT-116; experiment: Antiproliferative activity against human HCT116 cells by MTT assay; type: functional, cell-based
[6] = Drug uptake in cytoplasm in human PC3 cells assessed as lowered drug accumulation incubated for 24 hrs by LC/MS analysis; type: ADME, subcellular; settings: pc-3, 24 h
In short: (§1)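 PC3 cells treated for 24 h, then separated into subcellular fractions; the compound in each isolated fraction was quantified by LC-MS.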

[7] = Drug uptake in mitochondria in human PC3 cells incubated for 24 hrs by LC/MS analysis; type: ADME; settings: pc-3, 24 h; in short: as §1
[8] = target: T1, Heat shock protein HSP90 (Homo sapiens, UniProt P07900+P08238); experiment: Inhibition of HSP90 […] in human SKBR3 cells assessed as induction of heat shock response by measuring increase in HSP70 protein level at 0.5 to 5 times antiproliferative IC50 incubated for 24 hrs by Western blot analysis; type: cell-based
[9] = target: T1, Heat shock protein HSP90; experiment: Inhibition of HSP90 at C-terminus in human SKBR3 cells assessed as induction of Raf1 protein degradation at 0.5 to 5 times antiproliferative IC50 incubated for 24 hrs by Western blot analysis; type: cell-based
[10] = target: T1, Heat shock protein HSP90; experiment: Inhibition of HSP90 at C-terminus in human SKBR3 cells assessed as Her2 protein degradation at 0.5 to 5 times antiproliferative IC50 incubated for 24 hrs by Western blot analysis; type: cell-based
[11] = target: T1, Heat shock protein HSP90; experiment: Inhibition of HSP90 at C-terminus in human SKBR3 cells assessed as AKT protein degradation at 0.5 to 5 times antiproliferative IC50 incubated for 24 hrs by Western blot analysis; type: cell-based
[12] = test system: MCF7; experiment: Ratio of IC50 for N-(7-(3-(dimethylamino)propoxy)-8-methyl-2-oxo-2H-chromen-3-yl)-3',6-dimethoxybiphenyl-3-carboxamide to IC50 for test compound for antiproliferative activity against human MCF7 cells; type: functional
[13] = target: T1, Heat shock protein HSP90; experiment: Inhibition of HSP90 at C-terminus in human SKBR3 cells assessed as induction of CDK4 protein degradation at 0.5 to 5 times antiproliferative IC50 incubated for 24 hrs by Western blot analysis; type: cell-based
[14] = test system: MCF7; experiment: Ratio of IC50 for N-(4'-(3-(dimethylamino)propoxy)biphenyl-4-yl)-3',6-dimethoxybiphenyl-3-carboxamide to IC50 for test compound for antiproliferative activity against human MCF7 cells; type: functional
[15] = test system: SK-BR-3; experiment: Ratio of IC50 for N-(4'-(3-(dimethylamino)propoxy)biphenyl-4-yl)-3',6-dimethoxybiphenyl-3-carboxamide to IC50 for test compound for antiproliferative activity against human SKBR3 cells; type: functional

Row | Compound | IC50 [2] | IC50 [3] | IC50 [4] | IC50 [5] | Drug uptake [6] | Drug uptake [7] | inhibition [9] | inhibition [10] | inhibition [11] | inhibition [13] | Ratio IC50 [1] | Activity [8] | Ratio IC50 [12] | Ratio IC50 [14] | Ratio IC50 [15]
1 | COc1cccc(-c2cc(C(=O)N[C@H]3CC[C@H](c4ccc(OCCC[P+](c5ccccc5)(c5ccccc5)c5ccccc5)cc4)CC3)ccc2OC)c1.[Br-] | 170 nM | 230 nM | 1560 nM | 380 nM | Active | Active | Active | inactive | inactive | – | 2 | Non-Toxic | – | – | –
2 | COc1cccc(-c2cc(C(=O)N[C@H]3CC[C@H](c4ccc(OCCCN(C)C)cc4)CC3)ccc2OC)c1 | 340 nM | 250 nM | – | – | – | Active | – | – | – | – | – | – | – | – | –
3 | COc1cccc(-c2cc(C(=O)Nc3cc4ccc(OCCC[P+](c5ccccc5)(c5ccccc5)c5ccccc5)c(C)c4oc3=O)ccc2OC)c1.[Br-] | 800 nM | 310 nM | 1940 nM | 640 nM | Active | Active | Active | inactive | inactive | Active | – | Non-Toxic | 2 | – | –
4 | COc1cccc(-c2cc(C(=O)Nc3ccc(-c4ccc(OCCCN(C)C)cc4)cc3)ccc2OC)c1 | 2140 nM | 2030 nM | 3530 nM | 1490 nM | – | Active | – | – | – | – | – | – | – | – | –

The remaining molecules from weak to strong by IC50 [2], led by results:

Row | IC50 [2] | IC50 [3] | IC50 [4] | IC50 [5] | Drug uptake [6] | Drug uptake [7] | inhibition [9] | inhibition [10] | inhibition [11] | inhibition [13] | Compound | Ratio IC50 [1] | Activity [8] | Ratio IC50 [12] | Ratio IC50 [14] | Ratio IC50 [15]
5 | 1800 nM | 850 nM | 1010 nM | 830 nM | – | Active | – | – | – | – | COc1cccc(-c2cc(C(=O)Nc3cc4ccc(OCCCN(C)C)c(C)c4oc3=O)ccc2OC)c1 | – | – | – | – | –
6 | 930 nM | 210 nM | 2940 nM | 450 nM | Active | Active | Active | inactive | inactive | Active | COc1cccc(-c2cc(C(=O)Nc3ccc(-c4ccc(OCCC[P+](c5ccccc5)(c5ccccc5)c5ccccc5)cc4)cc3)ccc2OC)c1.[Br-] | – | Non-Toxic | – | 2 | 10
